In ChEMBL document CHEMBL1154249, “Semisynthesis and biological evaluation of abietane-type diterpenes. Revision of the structure of rosmaquinone” (J Nat Prod, 2009):
Converted amounts (≈) assume the structure as drawn.

What was measured:
[1] = tested on: Staphylococcus aureus; experiment: Antibacterial activity against Staphylococcus aureus ATCC 6538 after 24 hrs by broth dilution assay; type: functional
[2] = tested on: HeLa; experiment: Cytotoxicity against human HeLa cells at exponential phase of growth after 48 hrs by MTT assay; type: functional, cell-based
In short: (§1)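 Monolayers grown in DMEM with 5% fetal calf serum and penicillin-streptomycin at 37 °C, 5% CO2. 2×10^4 cells/well in lag or log phase were exposed for 48 h to a concentration series of compounds predissolved in DMSO. MTT formazan was dissolved in DMSO and read at 550 nm. IC50 taken from the curve; three independent experiments.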

[3] = tested on: MCF7; experiment: Cytotoxicity against human MCF7 cells at lag phase of growth after 48 hrs by MTT assay; type: functional, cell-based; in short: as §1
[4] = tested on: Mycolicibacterium smegmatis; experiment: Antibacterial activity against Mycobacterium smegmatis ATCC 19420 after 48 hrs by broth dilution assay; type: functional; details: ATCC 19420, 48 h
In short: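 Brain heart infusion broth with 0.06% Tween 80, 37 °C on a rotary shaker, inoculum about (1-5) × 10^5 cfu/mL, DMSO ≤1% v/v with matched controls, in triplicate. OD550 monitored.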

[5] = tested on: HEp-2; experiment: Cytotoxicity against human Hep2 cells at lag phase of growth after 48 hrs by MTT assay; type: functional, cell-based; in short: as §1
[6] = tested on: HeLa; experiment: Cytotoxicity against human HeLa cells at lag phase of growth after 48 hrs by MTT assay; type: functional, cell-based; in short: as §1
[7] = tested on: MCF7; experiment: Cytotoxicity against human […] cells at exponential phase of growth after 48 hrs by MTT assay; type: functional, cell-based; in short: as §1
[8] = tested on: Staphylococcus epidermidis; experiment: Antibacterial activity against Staphylococcus epidermidis ATCC 14990 after 24 hrs by broth dilution assay; type: functional
In short: (§2)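 Microdilution in nutrient broth at 37 °C, about (1-5) × 10^5 cfu/mL inoculum, compounds in DMSO (≤1% v/v, matched DMSO controls), in triplicate. Growth followed by OD550. Wells without visible growth after 24 h on a rotary shaker were subcultured in duplicate onto nutrient agar and colonies counted after overnight incubation. MIC is the lowest concentration inhibiting growth at 24 h.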

[9] = tested on: Enterococcus faecalis; experiment: Antibacterial activity against Enterococcus faecalis ATCC 29212 after 24 hrs by broth dilution assay; type: functional; details: ATCC 29212, 24 h
In short: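 Microdilution in brain heart infusion broth, shaken at 37 °C, about (1-5) × 10^5 cfu/mL start, DMSO ≤1% v/v with matched controls, in triplicate. OD550 read. Clear wells at 24 h were subcultured in duplicate onto brain heart infusion agar and counted after overnight incubation. MIC is the lowest concentration giving growth inhibition.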

[10] = tested on: A549; experiment: Cytotoxicity against human A549 cells at lag phase of growth after 48 hrs by MTT assay; type: functional, cell-based; details: Homo sapiens, A549, 48 h; read-out: IC50; in short: as §1
[11] = tested on: Vero; experiment: Cytotoxicity against african green monkey Vero cells at lag phase of growth after 48 hrs by MTT assay; type: cell-based, Chlorocebus sabaeus; in short: as §1
[12] = tested on: Vero; experiment: Cytotoxicity against african green monkey Vero cells at exponential phase of growth after 48 hrs by MTT assay; type: cell-based, Chlorocebus sabaeus; in short: as §1
[13] = tested on: Bacillus subtilis; experiment: Antibacterial activity against Bacillus subtilis ATCC 6051 after 24 hrs by broth dilution assay; type: functional
[14] = tested on: Salmonella; experiment: Antibacterial activity against Salmonella CECT 4569 after 24 hrs by broth dilution assay; type: functional; details: CECT 4569, 24 h; in short: as §2
[15] = tested on: Pseudomonas aeruginosa; experiment: Antibacterial activity against Pseudomonas aeruginosa AK958 after 24 hrs by broth dilution assay; type: functional; details: AK958, 24 h; in short: as §2
[16] = tested on: Proteus mirabilis; experiment: Antibacterial activity against Proteus mirabilis CECT 170 after 24 hrs by broth dilution assay; type: functional; details: CECT 170, 24 h; in short: as §2
[17] = tested on: Bacillus cereus; experiment: Antibacterial activity against Bacillus cereus ATCC 21772 after 24 hrs by broth dilution assay; type: functional
[18] = tested on: A549; experiment: Cytotoxicity against human A549 cells at exponential phase of growth after 48 hrs by MTT assay; type: functional, cell-based; in short: as §1
[19] = tested on: HEp-2; experiment: Cytotoxicity against human Hep2 cells at exponential phase of growth after 48 hrs by MTT assay; type: functional, cell-based; in short: as §1
[20] = tested on: Escherichia coli; experiment: Antibacterial activity against Escherichia coli ATCC 9637 after 24 hrs by broth dilution assay; type: functional; details: ATCC 9637, 24 h; in short: as §2
[21] = tested on: Candida albicans; experiment: Antibacterial activity against Candida albicans CECT 1039 after 24 hrs by broth dilution assay
[22] = Homo sapiens, HeLa, 48 h, read-out: IC50
[23] = Homo sapiens, MCF7, 48 h, read-out: IC50
[24] = Homo sapiens, HEp-2, 48 h, read-out: IC50
[25] = Chlorocebus sabaeus, Vero, 48 h, read-out: IC50
[26] = Homo sapiens, A549, 48 h, read-out: IC50

MIC [1] [µg/mL]	MIC [4] [µg/mL]	MIC [8] [µg/mL]	MIC [9] [µg/mL]	MIC [13] [µg/mL]	MIC [14] [µg/mL]	MIC [15] [µg/mL]	MIC [16] [µg/mL]	MIC [20] [µg/mL]	MIC [21] [µg/mL]	SMILES	IC50 [2, 22] [µM]	IC50 [3, 23] [µM]	IC50 [5, 24] [µM]	IC50 [6, 22] [µM]	IC50 [7, 23] [µM]	IC50 [10] [µM]	IC50 [11, 25] [µM]	IC50 [12, 25] [µM]	MI50 [17] [µg/mL]	IC50 [18, 26] [µM]	also measured
>40	> 40	>40	> 40	>40	> 40	> 40	> 40	> 40	>40	COC(=O)C1=C2C=C(C(C)C)COC2(O)[C@H]2OC(=O)[C@@]13CCCC(C)(C)[C@H]23 (some centres not stated)	> 60	> 60	> 60	> 60	42.6	> 60	> 60	> 60	>40	39.4	IC50 [19, 24]: > 60 µM
>40	> 40	>40	> 40	>40	> 40	> 40	> 40	> 40	>40	COc1c2c(c(O)c3c1[C@@H](C)CO3)[C@@]13CCCC(C)(C)[C@@H]1C[C@@H]2OC3=O	–	–	–	–	–	–	–	–	>40	–	IC50 ([2]; hela): Not Active; IC50 ([3]; mcf7): Not Active; IC50 ([5]; hep-2): Not Active; IC50 ([6]; hela): Not Active; IC50 ([7]; mcf7): Not Active; IC50 ([11]; vero): Not Active; IC50 ([12]; vero): Not Active; IC50 ([18]; a549): Not Active; IC50 ([19]; hep-2): Not Active
>40	> 40	>40	> 40	>40	> 40	> 40	> 40	> 40	>40	C[C@H]1COC2=C1C(=O)C1=C(C2=O)[C@@]23CCCC(C)(C)[C@@H]2C[C@@H]1OC3=O	17.5	33	> 58.4	50.3	18.4	> 58.4	> 58.4	> 58.4	>40	40.4	IC50 [19, 24]: 39.8 µM
–	> 40	–	> 40	–	> 40	> 40	> 40	> 40	–	CO/N=C(\C(=O)N[C@@H]1C(=O)N2C(C(=O)O)=C(COC(C)=O)CS[C@H]12)c1csc(N)n1 [CEFOTAXIME]	–	–	–	–	–	–	–	–	–	–	MIC ([1]; Staphylococcus aureus, ATCC 6538, 24 h, read-out: MIC): 1.25 µg/mL (≈ 2.74 µM); MIC ([8]; Staphylococcus epidermidis, ATCC 14990, 24 h, read-out: MIC): 2.5 µg/mL (≈ 5.49 µM); MIC ([13]; Bacillus subtilis, ATCC 6051, 24 h, read-out: MIC): 8 µg/mL (≈ 17.6 µM); MIC ([17]; Bacillus cereus, ATCC 21772, 24 h): 10 µg/mL (≈ 22 µM)
>40	> 40	>40	> 40	>40	> 40	> 40	> 40	> 40	>40	COC(=O)C1=C(/C=C(\C(=O)OC)C(C)C)[C@@H]2C[C@H]3C(C)(C)CCC[C@]13C(=O)O2	–	–	–	–	–	–	–	–	>40	–	IC50 ([2]; hela): Not Active; IC50 ([3]; mcf7): Not Active; IC50 ([5]; hep-2): Not Active; IC50 ([6]; hela): Not Active; IC50 ([7]; mcf7): Not Active; IC50 ([11]; vero): Not Active; IC50 ([12]; vero): Not Active; IC50 ([18]; a549): Not Active; IC50 ([19]; hep-2): Not Active
–	–	–	–	–	–	–	–	–	–	Sc1ncnc2nc[nH]c12 [MERCAPTOPURINE ANHYDROUS]	4.1	1.4	431	2.9	5.8	47	67.5	119	–	49.3	IC50 [19, 24]: 318 µM
